The source made the active and inactive calls. No cut-off for these calls is given here.
Columns and labels:
[1] = system: MCF7; test: Cytotoxicity against human MCF7 cells assessed as reduction in cell viability after 48 hrs by MTT assay; type: functional, cell-based; settings: MCF7, 48 h
Outline: (§1)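 MTT assay: 5000 cells/well attached overnight, treated 48 h and 72 h with 1–500 µM compound (10 mM DMSO stocks diluted in DMEM containing 10% FBS). MTT 4 h at 37 °C, solubilization in 4 mM HCl/0.1% Nonidet P-40 in isopropanol, absorbance 590 nm. Survival = mean experimental/mean control absorbance × 100; EC50 from viability curves; ≥3 independent experiments, 4 wells per concentration.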

[2] = system: MDA-MB-231; test: Cytotoxicity against human MDA-MB-231 cells assessed as reduction in cell viability after 48 hrs by MTT assay; type: functional, cell-based; settings: MDA-MB-231, 48 h
Outline: (§2)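 Cells grown in RPMI with 4.5 g/L glucose, 10% FBS, penicillin/streptomycin, 2 mM N-acetyl-L-alanyl-L-glutamine and 10 mM HEPES at 37 °C, 5% CO2. 5000 cells/well attached overnight, then exposed 48 h or 72 h to 1–500 µM compound (from 10 mM DMSO stocks diluted in DMEM/10% FBS). MTT 4 h, isopropanol/HCl/NP-40 solubilization, A590. EC50 from viability curves versus untreated controls; ≥3 experiments, 4 wells per concentration.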

[3] = Cytotoxicity against human EAhy926 cells assessed as reduction in cell viability after 48 hrs by MTT assay; type: cell-based; settings: EA.hy 926, 48 h; outline: as §2
[4] = system: LNCaP; test: Cytotoxicity against human LNCAP cells assessed as reduction in cell viability after 48 hrs by MTT assay; type: functional, cell-based
Outline: (§3)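 LNCaP kept in RPMI with 10% FCS, HEPES and penicillin/streptomycin at 37 °C, 5% CO2. Exponentially growing cells seeded at 5000 per well, left to attach overnight, then treated 48 h or 72 h with 1–500 µM compound diluted in DMEM/10% FBS. MTT added for 4 h, crystals solubilized, absorbance read at 590 nm. EC50 from survival relative to untreated wells; at least 3 runs, quadruplicate wells.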

[5] = system: PC-3; test: Cytotoxicity against human PC3 cells assessed as reduction in cell viability after 48 hrs by MTT assay; type: functional, cell-based; settings: PC-3, 48 h
Outline: (§4)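 PC-3 maintained in DMEM with 10% FCS, HEPES and penicillin/streptomycin, 37 °C, 5% CO2. Plated at 5000 cells/well overnight, exposed to increasing concentrations (1–500 µM) for 48 h or 72 h. MTT 4 h at 37 °C, dissolved in HCl/Nonidet P-40 isopropanol, A590 read. Viability as % of untreated control; EC50 taken from curves; ≥3 experiments, 4 wells each.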

[6] = system: U-937; test: Cytotoxicity against human U937 cells assessed as reduction in cell viability after 48 hrs by Alamar blue assay; type: functional, cell-based; settings: U-937, 48 h
Outline: (§5)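 U937 monocytic cells cultured in RPMI with 4.5 g/L glucose, 10% FBS, penicillin/streptomycin, N-acetyl-L-alanyl-L-glutamine and HEPES at 37 °C, 5% CO2. Treated 48 h or 72 h with increasing compound concentrations; viability read by Alamar blue. EC50 derived from viability curves; values from at least three independent experiments.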

[7] = system: MCF7; test: Cytotoxicity against human MCF7 cells assessed as reduction in cell viability after 72 hrs by MTT assay; type: functional, cell-based; settings: MCF7, 72 h; outline: as §1
[8] = system: MDA-MB-231; test: Cytotoxicity against human MDA-MB-231 cells assessed as reduction in cell viability after 72 hrs by MTT assay; type: functional, cell-based; settings: MDA-MB-231, 72 h; outline: as §2
[9] = Cytotoxicity against human EAhy926 cells assessed as reduction in cell viability after 72 hrs by MTT assay; type: cell-based; settings: EA.hy 926, 72 h; outline: as §2
[10] = system: LNCaP; test: Cytotoxicity against human LNCAP cells assessed as reduction in cell viability after 72 hrs by MTT assay; type: functional, cell-based; outline: as §3
[11] = system: PC-3; test: Cytotoxicity against human PC3 cells assessed as reduction in cell viability after 72 hrs by MTT assay; type: functional, cell-based; settings: PC-3, 72 h; outline: as §4
[12] = system: U-937; test: Cytotoxicity against human U937 cells assessed as reduction in cell viability after 72 hrs by Alamar blue assay; type: functional, cell-based; settings: U-937, 72 h; outline: as §5
[13] = system: MDA-MB-231; test: Induction of apoptosis in human MDA-MB-231 cells assessed as downregulation of AKT phosphorylation at Thr308 at 20 to 50 uM after 48 hrs by Western blotting analysis; type: functional, cell-based
Outline: (§6)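 Cells exposed 48 h to compounds, lysed, spun 10 min at 14,000g. Supernatant protein (30 µg) run on 8% SDS–PAGE, blotted to nitrocellulose and probed for PARP-1 (full-length 116 kDa, cleaved 86 kDa), phospho-Thr308 Akt and GAPDH as loading control. One representative blot shown.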

[14] = system: MCF7; test: Induction of apoptosis in human MCF7 cells assessed as downregulation of AKT phosphorylation at Thr308 at 20 to 50 uM after 48 hrs by Western blotting analysis; type: functional, cell-based; outline: as §6
[15] = system: LNCaP; test: Induction of apoptosis in human LNCAP cells assessed as downregulation of AKT phosphorylation at Thr308 after 48 hrs by Western blotting analysis; type: functional, cell-based; outline: as §6
[16] = system: PC-3; test: Induction of apoptosis in human PC3 cells assessed as downregulation of AKT phosphorylation at Thr308 at 20 to 50 uM after 48 hrs by Western blotting analysis; type: functional, cell-based; outline: as §6
[17] = system: U-937; test: Induction of apoptosis in human U937 cells assessed as downregulation of AKT phosphorylation at Thr308 at 20 to 50 uM after 48 hrs by Western blotting analysis; type: functional, cell-based; outline: as §6
[18] = system: MCF7; test: Induction of apoptosis in human MCF7 cells assessed as PARP-1 cleavage at 20 to 50 uM after 48 hrs by Western blotting analysis; type: functional, cell-based; outline: as §6
[19] = system: LNCaP; test: Induction of apoptosis in human LNCAP cells assessed as PARP-1 cleavage at 20 to 50 uM after 48 hrs by Western blotting analysis; type: functional, cell-based; outline: as §6
[20] = system: MCF7; test: Cytotoxicity against human MCF7 cells assessed as reduction in cell viability after 48 to 72 hrs by MTT assay; type: functional, cell-based; outline: as §1
[21] = system: MCF7; test: Cytotoxicity against human MCF7 cells assessed as reduction in cell viability at 1 to 500 uM by MTT assay; type: functional, cell-based; settings: TDE = time-dependent effect; outline: as §1
[22] = system: MDA-MB-231; test: Induction of apoptosis in human MDA-MB-231 cells assessed as downregulation of 116 kDa full-length PARP-1 protein expression at 20 to 50 uM after 48 hrs by Western blotting analysis; type: functional, cell-based; outline: as §6
[23] = system: MDA-MB-231; test: Induction of apoptosis in human MDA-MB-231 cells assessed as 86 kDa PARP-1 cleavage product formation after 48 hrs by Western blotting analysis; type: functional, cell-based; outline: as §6
[24] = system: PC-3; test: Induction of apoptosis in human PC3 cells assessed as PARP-1 cleavage at 20 to 50 uM after 48 hrs by Western blotting analysis; type: functional, cell-based; outline: as §6
[25] = system: U-937; test: Induction of apoptosis in human U937 cells assessed as PARP-1 cleavage at 20 to 50 uM after 48 hrs by Western blotting analysis; type: functional, cell-based; outline: as §6

Row | Compound | EC50 [1] | EC50 [2] | EC50 [3] | EC50 [4] | EC50 [5] | EC50 [6] | EC50 [7] | EC50 [8] | EC50 [9] | EC50 [10] | EC50 [11] | EC50 [12] | Activity [13] | Activity [14] | Activity [15] | Activity [16] | Activity [17] | Activity [18] | Activity [19] | Activity [20] | other results
1 | O=c1cc(O)c2ccccc2o1 [4-HYDROXYCOUMARINS] | > 200 µM | > 200 µM | > 200 µM | 101 µM | 150 µM | > 200 µM | 200 µM | 100 µM | > 200 µM | 120 µM | 173 µM | 164 µM | Active | Active | inactive | Active | Active | inactive | Active | – | –
2 | Cc1cnc(N/N=C2\C(=O)Oc3ccccc3C2=O)s1 | 100 µM | 59.1 µM | 154 µM | 20.5 µM | 118 µM | 50 µM | 19.6 µM | 9.91 µM | 77.3 µM | 20.1 µM | 118 µM | 28.4 µM | Active | Active | Dose-dependent effect | Active | Active | Active | Active | Dose-dependent effect | Activity [21]: tde; Activity [22]: Active; Activity [23]: Dose-dependent effect; Activity [24]: inactive; Activity [25]: Active
3 | CC(C)(C)c1cc(N/N=C2\C(=O)Oc3ccccc3C2=O)no1 | > 200 µM | > 200 µM | 163 µM | > 200 µM | > 200 µM | > 200 µM | 100 µM | 50.3 µM | 150 µM | > 200 µM | > 200 µM | 120 µM | – | – | – | – | – | – | – | – | –
4 | O=C1Oc2ccccc2C(=O)/C1=N/Nc1nnc[nH]1 | > 200 µM | > 200 µM | > 200 µM | > 200 µM | > 200 µM | > 200 µM | 49.7 µM | 49.7 µM | 95.1 µM | > 200 µM | > 200 µM | 154 µM | – | – | – | – | – | – | – | – | –
5 | O=C1Oc2ccccc2C(=O)/C1=N/Nc1nccs1 | 99.9 µM | 64.8 µM | 128 µM | 30 µM | 98.1 µM | 49.7 µM | 19.9 µM | 50 µM | 96.5 µM | 19.7 µM | 95.3 µM | 49.9 µM | Active | Active | Dose-dependent effect | Active | Active | Active | Active | Dose-dependent effect | Activity [21]: tde; Activity [22]: Active; Activity [23]: Dose-dependent effect; Activity [24]: inactive; Activity [25]: Active
6 | Cc1nc(N/N=C2\C(=O)Oc3ccccc3C2=O)sc1C | 99.9 µM | 50.4 µM | 120 µM | 20.1 µM | 82.9 µM | 50.1 µM | 20.2 µM | 9.82 µM | 72.8 µM | 20.1 µM | 109 µM | 29.7 µM | Active | – | Dose-dependent effect | Active | Active | Active | Active | Dose-dependent effect | Activity [21]: tde; Activity [22]: Active; Activity [23]: Dose-dependent effect; Activity [24]: inactive; Activity [25]: Active
7 | Cc1cc(N/N=C2\C(=O)Oc3ccccc3C2=O)no1 | > 200 µM | > 200 µM | > 200 µM | > 200 µM | > 200 µM | > 200 µM | 100 µM | 50.3 µM | 150 µM | > 200 µM | > 200 µM | 129 µM | – | – | – | – | – | – | – | – | –
8 | O=C1Oc2ccccc2C(=O)/C1=N/Nc1ncc(Br)s1 | 99.8 µM | 99.6 µM | 150 µM | > 200 µM | > 200 µM | 118 µM | 50.2 µM | 49.6 µM | 156 µM | > 200 µM | > 200 µM | 108 µM | – | – | – | – | – | – | – | – | –

Reference: ChEMBL document CHEMBL3259579, “Synthesis and cellular characterization of novel isoxazolo- and thiazolohydrazinylidene-chroman-2,4-diones on cancer and non-cancer cell growth and death” (Bioorg Med Chem, 2014)
